A short description of test [1]: inhibitors of TNFa-induced NFkB p65 translocation, primary screen, imaging, HUVEC, MLSMR starter and 10KST1 sets (AID 438;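 active means inhibition above 20% together with a positive visual image hit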;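 further: compound added about 3h40 before a 20 min TNFalpha stimulation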;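 on inhibition: signal is the nuclear over cytoplasmic p65 intensity ratio per well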). The settings on record: HUVEC TNFa-induced p65 nuclear translocation; cell count: measured here: nuclei count (cytotoxicity indicator), at 2.08 µM; inhibition: at 2 µM, stronger effect = higher value, 0% TNFa-plus-vehicle, 100% no-TNFa wells.
Test [2] in a line: inhibitors of E-selectin induction by TNFa, primary screen, imaging, HUVEC, immunofluorescence, MLSMR starter and 10KST1 sets (AID 487;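 active means visually confirmed hit in the image check and inhibition above 20%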;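 on inhibition: signal is fraction of cell area covered by stained E-selectin grains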;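 on nuclei count: 100% = median nuclei count of all wells on the same plate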). The settings on record: HUVEC TNFalpha-induced E-selectin immunofluorescence imaging, at 2 µM; inhibition: stronger effect = higher value; nuclei count: measured here: cell number, toxicity.
Test [3] is described as follows: DUSP6 inhibitors restoring Erk phosphorylation by chemical complementation, primary imaging in DUSP6-transfected HeLa (AID 609;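 active means compounds giving at least 50% inhibition in the cell-based MKP-3 phosphatase rescue imaging test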;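 on inhibition: phospho-Erk level distribution per well compared with pooled transfected vehicle control wells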). The settings on record: HeLa MKP-3 transfected, phospho-Erk imaging KS statistic, at 10 µM, cells stimulated with TPA for 15 min.
Test [4] concerns the target Dual specificity protein phosphatase 6 (Homo sapiens) (UniProt Q16828). Described as above. The settings on record: HeLa MKP-3 transfected, phospho-Erk imaging KS statistic; at 10 µM; stronger effect = higher value; cells stimulated with TPA for 15 min.
For test [5], the target named is Voltage-gated potassium channel subunit beta-2 (Rattus norvegicus) (UniProt P62483). As to the kind of experiment: KvBeta enzyme negative modulators, primary screen, biochemical, NADPH fluorescence (AID 622).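 Further: slope of raw intensity against log time taken from 70 to 1610 s.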 The settings on record: recombinant KvBeta, 4-cyanobenzaldehyde reduction, at 10 µM, stronger effect = higher value.
Test [6] shares this target. Nature of the test: KvBeta positive modulators, primary screen, biochemical, NADPH fluorescence (AID 623;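 active means NADPH fluorescence slope more negative than the mean of all samples by about 3 SD, 99.7% confidence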;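 further: fluorescence intensity change per second fitted from 20 to 320 s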). The settings on record: Recombinant KvBeta, NADPH fluorescence decrease slope, 10 min; at 10 µM; stronger effect = lower value.
Test [7] deals with Alpha-2C adrenergic receptor (Homo sapiens) (UniProt P18825). As to the kind of experiment: modulators of alpha2C/GIRK thallium flux, primary screen, cell-based, HEK293 alpha2C/GIRK1/2 (AID 624;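 active means fluorescence slope after compound addition differing from the mean of all screened samples at 99.7% confidence, in either direction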;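 further: slope of fluorescence ratio to pre-addition baseline per second over 15 to 24 s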). The settings on record: thallium flux BTC fluorescence, at 10 µM, actives lie on both sides.
A short description of test [8]: inhibitors of larval lipid processing in zebrafish, primary screen, whole organism, PED6 fluorescence, gall bladder and intestine (AID 686;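 active means a full or partial loss of lipid-probe fluorescence in the fish gall bladder, intestine or both, judged by eye; inactive means no fluorescence loss, or compound toxic to the fish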;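 further: larvae 5 to 7 days old with five fish per well; signal comes from phospholipase A2 cleavage of quenched PED6 carried via bile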). The settings on record: Zebrafish larvae PED6 lipid processing, fluorescence scoring; screened at 20 µM (by protocol). An outline of the steps: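 system = live zebrafish larvae aged 5-7 days, whole organism | probe or stimulus = ingested quenched lipid PED6 at 100 nM | doses = 20 µM single dose | timing = overnight exposure | detection = fluorescence microscopy with visual scoring of gall bladder and intestine | read-out = visual per-well fluorescence inhibition score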

Test [9] is described as follows: inhibitors of Chlamydomonas gravitaxis, primary screen, whole organism, Chlamydomonas reinhardtii, WT vs cilia-less mutant, absorbance, 96-well (AID 463189;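 active means inhibition at or above 50% relative to wild type and mutant plate controls; inactive means inhibition below 50%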;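 further: 0% = wild type cc124 cells in DMSO and 100% = ciliumless bld1 mutant cells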). The settings on record: OD600 absorbance, 2 days, at 10 µM, stronger effect = higher value.
The mark [10] stands for this setting: measured here: cell density z-score.
The mark [11] stands for this setting: measured here: nuclear c-Myc green intensity z-score.
The mark [12] stands for this setting: measured here: nuclear pErk red intensity z-score, stronger effect = higher value.

Each structure is given as a SMILES string. Active and inactive are the calls of the source.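 How the source made its calls, unless noted: active means fluorescence slope higher than the sample average by over 3 SD (cut at about -0.22 in these data, passing the limit was not always enough); inactive means the rest.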

Voltage-gated potassium channel subunit beta-2 (Rattus norvegicus), sequence (P62483 whole entry, looked up): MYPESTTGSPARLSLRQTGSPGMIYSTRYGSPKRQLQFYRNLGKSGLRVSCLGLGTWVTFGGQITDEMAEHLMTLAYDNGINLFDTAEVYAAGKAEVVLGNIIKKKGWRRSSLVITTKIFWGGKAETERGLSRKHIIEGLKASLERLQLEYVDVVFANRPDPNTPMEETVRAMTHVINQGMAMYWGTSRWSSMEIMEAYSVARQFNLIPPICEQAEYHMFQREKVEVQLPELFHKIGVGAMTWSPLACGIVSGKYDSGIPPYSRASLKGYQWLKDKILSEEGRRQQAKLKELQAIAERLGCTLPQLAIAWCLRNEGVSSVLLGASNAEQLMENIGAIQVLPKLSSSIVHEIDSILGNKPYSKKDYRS
Dual specificity protein phosphatase 6 (Homo sapiens), sequence (Q16828 whole entry, looked up): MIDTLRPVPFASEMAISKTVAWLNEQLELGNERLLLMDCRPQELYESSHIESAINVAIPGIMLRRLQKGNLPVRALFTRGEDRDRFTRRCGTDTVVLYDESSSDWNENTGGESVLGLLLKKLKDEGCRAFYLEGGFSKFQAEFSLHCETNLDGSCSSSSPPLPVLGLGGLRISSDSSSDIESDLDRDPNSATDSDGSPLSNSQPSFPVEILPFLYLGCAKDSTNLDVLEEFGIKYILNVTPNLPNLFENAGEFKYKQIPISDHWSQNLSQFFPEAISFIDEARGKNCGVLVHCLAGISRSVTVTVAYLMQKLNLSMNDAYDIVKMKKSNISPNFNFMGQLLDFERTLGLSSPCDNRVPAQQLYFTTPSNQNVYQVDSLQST
Alpha-2C adrenergic receptor (Homo sapiens), sequence (P18825 whole entry, looked up): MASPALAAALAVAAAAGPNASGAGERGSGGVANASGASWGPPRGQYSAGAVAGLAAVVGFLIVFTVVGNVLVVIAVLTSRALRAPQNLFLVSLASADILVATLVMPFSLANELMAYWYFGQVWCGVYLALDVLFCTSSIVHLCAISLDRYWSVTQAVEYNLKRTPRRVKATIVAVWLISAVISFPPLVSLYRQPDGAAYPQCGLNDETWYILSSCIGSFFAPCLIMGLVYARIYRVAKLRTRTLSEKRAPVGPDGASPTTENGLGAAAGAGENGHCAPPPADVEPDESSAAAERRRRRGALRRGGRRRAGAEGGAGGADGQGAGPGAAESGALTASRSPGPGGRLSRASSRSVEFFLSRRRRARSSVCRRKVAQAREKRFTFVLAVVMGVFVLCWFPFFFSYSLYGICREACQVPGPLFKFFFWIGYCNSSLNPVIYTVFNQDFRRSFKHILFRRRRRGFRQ

Broadly, the inhibition is the change of the read-out against control, counted positive when it falls. `Cn1c(NCC(O)c2ccccc2)nc2c1c(=O)n(Cc1ccc(Cl)c(Cl)c1)c(=O)n2C` (centres undefined): the cell count in test [1] stood at 669. The inhibition in [1] was -6.1% (inactive); in [2] it was -18.3% (inactive); in test [4], 6.04% (inactive); in test [9], 75.1% (active). In test [2], this compound displayed a nuclei count of 162%. In addition, the results for the z-score in [3] (setting [10]), in [3] (setting [11]) and in test [3] (setting [12]) were 0.306, 0.44 and 1.81, respectively. For the same compound, the fluorescence slope in test [5] is -0.518 (inactive). Moreover, the NADPH fluorescence slope in test [6] was -3.6e-05 (inactive). Moreover, the slope in test [7] is 0.00441 (inactive). The result in test [8] was inactive.

In the case of `Cc1c(OCc2ccccc2)c(=O)ccn1Cc1ccccc1`, the cell count in [1] is 560. For the same compound, the inhibition in test [1] was -7.9% (inactive); in test [2], -27.8% (inactive); in test [4], -2.91% (inactive); in test [9], -5.81% (inactive). This compound also displayed a nuclei count in test [2] of 226%. Also, the z-score was 0.907 in test [3] (setting [10]), -0.745 in test [3] (setting [11]) and -0.326 in [3] (setting [12]). Besides, the fluorescence slope in test [5] was -0.379 (inactive). Also, the NADPH fluorescence slope in test [6] was -2.4e-05 (inactive). Also, the slope in [7] is 0.00471 (inactive). Also, in test [8], the compound was classed as inactive.

Regarding `CCOC(=O)c1ccc(N=CC2=C(O)CC(c3ccco3)CC2=O)cc1` (centres undefined), in test [1], the cell count was 411. The inhibition in [1] was -17.7% (inactive); in test [2], -249% (inactive); in test [4] it was 16% (inactive); in [9], 1.78% (inactive). Further, in test [2], the nuclei count is 188%. The z-score in [3] (setting [10]) was 1.91; in test [3] (setting [11]) it was -1.05; in test [3] (setting [12]), 0.242. Moreover, in test [5], the fluorescence slope is -0.351 (inactive). The NADPH fluorescence slope in test [6] was -1.6e-05 (inactive). Also, in test [7], the slope is 0.00521 (inactive). In addition, the compound was classed as inactive in test [8].

Consider `O=CNC(=O)c1ccccc1C(=O)O`, for which the cell count in [1] came out at 545. Also, the inhibition in test [1] was -5.9% (inactive); in test [2] it was -60.7% (inactive); in test [4], 11.9% (inactive); in [9], 28.5% (inactive). Further, the nuclei count in test [2] is 162%. Besides, the z-score was 1.01 in test [3] (setting [10]), -0.571 in test [3] (setting [11]) and -1.1 in [3] (setting [12]). Further, in [5], the fluorescence slope is -0.522 (inactive). Further, the NADPH fluorescence slope in test [6] is -2.4e-05 (inactive). The slope in [7] is 0.00526 (inactive). In addition, in test [8], the call was inactive.

Take `COc1ccc(C(C)=O)cc1CSCCC(=O)O`: the cell count in test [1] was found to be 513. Besides, the inhibition in test [1] is -1.6% (inactive); in test [2], -82.1% (inactive); in test [4] it was -5.26% (inactive); in test [9] it was 0.764% (inactive). In addition, the nuclei count in test [2] came out at 175%. In addition, the values for the z-score in test [3] (setting [10]), in test [3] (setting [11]) and in [3] (setting [12]) were 1.45, -1.72 and -4.2, respectively. For the same compound, in test [5], the fluorescence slope was -0.349 (inactive). Further, in test [6], the NADPH fluorescence slope was 1.8e-05 (inactive). The slope in [7] is 0.00434 (inactive). In test [8], the compound was classed as inactive.

On to `Cn1ncc2nnn(-c3ccccc3)c(=O)c21`, for which the cell count in [1] stood at 492. In addition, the inhibition in [1] was -0.2% (inactive); in [2], -10.3% (inactive); in test [4], -1.12% (inactive); in test [9], -10.6% (inactive). Also, in [2], the nuclei count is 107%. Besides, the z-score in test [3] (setting [10]) was -0.32; in test [3] (setting [11]), 1.71; in test [3] (setting [12]), -1.2. Further, in test [5], the fluorescence slope is -0.497 (inactive). In addition, the NADPH fluorescence slope in [6] is -0.000269 (inactive). Moreover, in test [7], the slope was 0.00475 (inactive). Further, the outcome in test [8] was inactive.

Turning to `CC1(C)CC(=O)C(C=NCC(O)c2ccccc2)=C(O)C1` (centres undefined), the cell count in [1] came to 461. In addition, the inhibition in test [1] was -12.7% (inactive); in [2], -181% (inactive); in [4], 4.37% (inactive); in test [9] it was 14.3% (inactive). The same compound yielded a nuclei count in test [2] of 204%. Also, the z-score in test [3] (setting [10]) is -1.15; in test [3] (setting [11]), 1.23; in [3] (setting [12]), 0.572. Also, in test [5], the fluorescence slope was -0.354 (inactive). Also, in [6], the NADPH fluorescence slope was -1.9e-05 (inactive). In test [7], the slope is 0.00522 (inactive). Moreover, the result in test [8] was inactive.

Consider `Cc1cccc(OCc2nc(C)cc(=O)[nH]2)c1`, for which the cell count in test [1] is 594. For the same compound, the inhibition in test [1] was -7.7% (inactive); in test [2] it was -84.7% (inactive); in test [4] it was 14% (inactive); in [9], -4.66% (inactive). In addition, the nuclei count in [2] amounted to 173%. The z-score is 2.18 in [3] (setting [10]), 0.349 in [3] (setting [11]) and -1.33 in test [3] (setting [12]). Also, in test [5], the fluorescence slope is -0.409 (inactive). In test [6], the NADPH fluorescence slope is -2.4e-05 (inactive). Also, in [7], the slope was 0.00552 (inactive). Besides, the compound was classed as inactive in test [8].

Take `CCOC(=O)CCCCC(=O)NC(CO)C(=O)NC` (centres undefined): in [1], the cell count stood at 573. Besides, the inhibition is -3.8% (inactive) in test [1], -97.8% (inactive) in [2], 22.1% (inactive) in [4] and -2.9% (inactive) in test [9]. In [2], the nuclei count was 204%. For the same compound, the z-score in test [3] (setting [10]) is -1.05; in test [3] (setting [11]), 1.41; in test [3] (setting [12]), -0.705. Further, the fluorescence slope in [5] was -0.374 (inactive). Moreover, the NADPH fluorescence slope in test [6] is -2.1e-05 (inactive). Besides, the slope in test [7] was 0.00506 (inactive). Also, the compound was called inactive in [8].

As to `COC(=O)c1cc(Br)c(=O)n(Cc2ccc3c(c2)OCO3)c1`, the cell count in test [1] is 533. Further, the inhibition in test [1] was 2.2% (inactive); in test [2], -141% (inactive); in [4], -14% (inactive); in [9], 110% (active). In addition, the nuclei count in test [2] was determined as 135%. Further, the z-score in [3] (setting [10]) worked out at 0.138; in test [3] (setting [11]), 0.394; in test [3] (setting [12]), 1.32. In [5], the fluorescence slope is -0.501 (inactive). Also, the NADPH fluorescence slope in test [6] is -4.4e-05 (inactive). For the same compound, the slope in test [7] is 0.00422 (inactive). In addition, in [8], the call was inactive.

As for `CC(=O)C1=C(O)C(=O)N(c2cccc(C(=O)O)c2)C1c1ccc(F)cc1` (centres undefined), in test [1], the cell count turned out to be 580. Also, the inhibition in [1] is -13% (inactive); in test [2], -65.7% (inactive); in [4] it was -6.06% (inactive); in [9], -5.48% (inactive). The nuclei count in [2] came out at 160%. In addition, the z-score is -0.487 in test [3] (setting [10]), -0.742 in test [3] (setting [11]) and 1.35 in test [3] (setting [12]). Further, the fluorescence slope in test [5] was -0.509 (inactive). Also, the NADPH fluorescence slope in test [6] is -3.9e-05 (inactive). Further, in test [7], the slope was 0.00665 (inactive). Further, in [8], the compound was called inactive.

For the compound `Cc1cc(C)c(NC(=O)OCCN2CCOCC2)c(C)c1`, the cell count in [1] was 581. The inhibition was -17.3% (inactive) in test [1], -82.2% (inactive) in [2], 3.56% (inactive) in test [4] and 19.8% (inactive) in test [9]. In addition, the nuclei count in test [2] is 168%. In addition, the z-score in test [3] (setting [10]) was -0.0769; in test [3] (setting [11]), -0.6; in test [3] (setting [12]), 1.06. The fluorescence slope in test [5] was -0.468 (inactive). Besides, the NADPH fluorescence slope in [6] is -7.1e-05 (inactive). For the same compound, in test [7], the slope was 0.00577 (inactive). The result in test [8] was inactive.

Consider `COC(=O)c1[nH]c2cc(OC)ccc2c1NC(=O)CN1CCC(C(N)=O)CC1`, for which, in test [1], the cell count was 363. The inhibition was 2.6% (inactive) in test [1], 14.4% (inactive) in test [2], 9.42% (inactive) in [4] and 25.6% (inactive) in test [9]. Moreover, the nuclei count in test [2] came out at 134%. Moreover, the z-score is 0.612 in test [3] (setting [10]), -0.732 in test [3] (setting [11]) and -0.532 in test [3] (setting [12]). Also, the fluorescence slope in [5] was -0.434 (inactive). For the same compound, the NADPH fluorescence slope in test [6] was -0.000147 (inactive). The slope in test [7] was 0.00651 (inactive). In addition, in test [8], the call was inactive.

The values above are taken from PubChem BioAssay.
